Experimental data taken from ChEMBL document CHEMBL3751698, “5,7-Disubstituted-[1,2,4]triazolo[1,5-a][1,3,5]triazines as pharmacological tools to explore the antagonist selectivity profiles toward adenosine receptors” (Eur J Med Chem, 2016).

What was measured:
[1] = species on record: Homo sapiens; assay: Selectivity index, ratio of Ki for human A1 adenosine receptor to Ki for human A2A adenosine receptor
[2] = target: Adenosine receptor A2a (Homo sapiens, UniProt P29274); assay: Displacement of [3H]NECA from human A2A adenosine receptor expressed in CHO cell membranes
Outline: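 Crude membranes from stably transfected CHO cells, prepared by a two-step spin (1,000 x g, then 100,000 x g). Competition with 10 nM [3H]NECA, with nonspecific binding measured in presence of 100 µM R-PIA. Ki derived from competition experiments.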

[3] = target: T1, Adenosine receptor A3 (Homo sapiens, UniProt P0DMS8); assay: Displacement of [3H]HEMADO from human A3 adenosine receptor expressed in CHO cell membranes
T1 sequence (P0DMS8 whole entry): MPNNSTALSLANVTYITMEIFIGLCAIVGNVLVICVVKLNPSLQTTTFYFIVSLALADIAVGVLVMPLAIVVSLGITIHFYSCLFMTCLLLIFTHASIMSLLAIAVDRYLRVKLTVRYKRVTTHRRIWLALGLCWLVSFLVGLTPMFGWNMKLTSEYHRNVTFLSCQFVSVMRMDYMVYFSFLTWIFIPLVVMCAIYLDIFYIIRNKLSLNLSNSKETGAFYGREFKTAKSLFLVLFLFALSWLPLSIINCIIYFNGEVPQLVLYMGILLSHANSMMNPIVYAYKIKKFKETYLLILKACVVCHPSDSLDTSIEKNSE
Outline: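 Two-step centrifugation (1,000 x g, then 100,000 x g) of stably transfected CHO cells gave the membranes. Displacement of 1 nM [3H]HEMADO; nonspecific binding taken with 100 µM R-PIA. Ki computed from competition data.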

[4] = target: T2, Adenosine receptor A2b (Homo sapiens, UniProt P29275); assay: Antagonist activity at human A2B adenosine receptor expressed in CHO cell membranes assessed as inhibition of NECA stimulated adenylyl cyclase activity; assay type: functional, cell-based
T2 sequence (P29275 whole entry): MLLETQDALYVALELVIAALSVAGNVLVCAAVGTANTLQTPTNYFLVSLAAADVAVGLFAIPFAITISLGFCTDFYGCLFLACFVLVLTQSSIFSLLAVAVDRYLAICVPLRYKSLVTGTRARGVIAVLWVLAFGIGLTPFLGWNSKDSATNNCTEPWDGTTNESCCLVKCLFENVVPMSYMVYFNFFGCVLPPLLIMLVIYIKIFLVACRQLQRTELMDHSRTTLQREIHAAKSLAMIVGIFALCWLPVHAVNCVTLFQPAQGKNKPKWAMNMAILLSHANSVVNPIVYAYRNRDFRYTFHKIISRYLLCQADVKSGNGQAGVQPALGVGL
Outline: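 CHO cells stably expressing hA2B; crude membranes from a single high-speed spin, resuspended in 50 mM Tris/HCl pH 7.4 and used fresh. Incubated 20 min with about 150,000 cpm [α-32P]ATP in a mixture without EDTA and NaCl. IC50 for inhibition of NECA-stimulated cyclase obtained by Hill equation fit.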

[5] = target: T3, Adenosine receptor A1 (Homo sapiens, UniProt P30542); assay: Displacement of [3H]CCPA from human A1 adenosine receptor expressed in CHO cell membranes
T3 sequence (P30542 whole entry): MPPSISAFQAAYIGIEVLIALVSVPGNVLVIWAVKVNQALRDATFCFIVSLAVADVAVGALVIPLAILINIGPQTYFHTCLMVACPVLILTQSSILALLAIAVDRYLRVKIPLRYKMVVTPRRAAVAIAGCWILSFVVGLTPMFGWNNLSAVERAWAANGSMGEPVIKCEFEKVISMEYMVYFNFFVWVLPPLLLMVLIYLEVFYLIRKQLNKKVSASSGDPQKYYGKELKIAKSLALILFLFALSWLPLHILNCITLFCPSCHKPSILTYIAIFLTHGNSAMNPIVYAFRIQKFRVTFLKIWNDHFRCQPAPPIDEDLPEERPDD
Outline: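 Membranes from stably transfected CHO cells (1,000 x g spin to clear nuclei and debris, then 100,000 x g pellet), resuspended in binding buffer and frozen. Competition against 1 nM [3H]CCPA; nonspecific binding defined with 1 mM theophylline. Ki calculated from competition curves.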

[6] = species on record: Homo sapiens; assay: Selectivity index, ratio of Ki for human A3 adenosine receptor to Ki for human A2A adenosine receptor

Adenosine receptor A2a, sequence (P29274 whole entry): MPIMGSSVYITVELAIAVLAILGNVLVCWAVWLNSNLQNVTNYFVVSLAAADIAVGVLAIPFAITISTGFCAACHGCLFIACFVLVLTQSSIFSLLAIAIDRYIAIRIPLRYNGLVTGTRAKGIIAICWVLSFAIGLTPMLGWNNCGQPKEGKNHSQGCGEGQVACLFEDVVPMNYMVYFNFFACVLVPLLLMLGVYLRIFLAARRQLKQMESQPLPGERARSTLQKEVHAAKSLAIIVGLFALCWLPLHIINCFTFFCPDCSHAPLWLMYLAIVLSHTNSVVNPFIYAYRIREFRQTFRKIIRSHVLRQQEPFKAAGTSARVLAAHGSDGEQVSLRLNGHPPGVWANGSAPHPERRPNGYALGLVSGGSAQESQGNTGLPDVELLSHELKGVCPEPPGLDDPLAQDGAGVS

Row | Structure (SMILES) | Ratio Ki [1] | Ki [2] [nM] | Ki [3] [nM] | IC50 [4] [nM] | Ki ([5]; read-out: Ki) [nM] | Ratio Ki [6] | Ki ([5]; cho)
1 | c1coc(-c2nc3nc(NC4CCCCC4)nc(NC4CCCCC4)n3n2)c1 | 1.73 | 177 | 129 | > 30000 | 306 | 0.73 | –
2 | CC(C)Nc1nc(N)n2nc(-c3ccco3)nc2n1 | 66.5 | 64.8 | 568 | > 30000 | 4310 | 8.76 | –
3 | Nc1nc(NC2CCCCC2)nc2nc(-c3ccco3)nn12 | 38.8 | 3.56 | 370 | 13400 | 138 | 104 | –
4 | c1ccc(CNc2nc(NC3CCCCC3)nc3nc(-c4ccco4)nn23)cc1 | – | – | – | – | – | – | ND(Insoluble)
5 | CNc1nc(NC(=O)Nc2ccccc2)n2nc(-c3ccco3)nc2n1 | 38.6 | 99.6 | 572 | > 30000 | 3850 | 5.74 | –
6 | O=C(Cc1ccccc1)Nc1nc(NC2CCCCC2)nc2nc(-c3ccco3)nn12 | 42.8 | 23.6 | 286 | > 30000 | 1010 | 12.1 | –
7 | CNc1nc(NC2CCCCC2)n2nc(-c3ccco3)nc2n1 | 2.52 | 143 | 905 | > 30000 | 361 | 6.33 | –
8 | CC(C)Nc1nc(NC(=O)Nc2ccccc2)n2nc(-c3ccco3)nc2n1 | 13.6 | 86.9 | 170 | > 30000 | 1180 | 1.96 | –
9 | Fc1ccc(CNc2nc(NC3CCCCC3)nc3nc(-c4ccco4)nn23)cc1 | > 893 | 112 | 1300 | > 30000 | > 100000 | 11.6 | –
10 | CNc1nc(NC(=O)c2ccccc2)n2nc(-c3ccco3)nc2n1 | 54.1 | 194 | 9240 | > 30000 | 10500 | 47.6 | –
11 | O=C(Nc1nc(NC2CCCCC2)nc2nc(-c3ccco3)nn12)c1ccccc1 | 7.41 | 1020 | 8500 | > 30000 | 7560 | 8.33 | –
12 | Fc1ccc(CNc2nc(NCc3ccc(F)cc3)n3nc(-c4ccco4)nc3n2)cc1 | > 2290 | 43.6 | 123 | > 30000 | > 100000 | 2.82 | –
13 | CC(C)Nc1nc(NC(=O)c2ccccc2)n2nc(-c3ccco3)nc2n1 | 11.3 | 2150 | 13400 | > 30000 | 24400 | 6.23 | –
14 | CC(C)Nc1nc(NC(=O)Cc2ccccc2)n2nc(-c3ccco3)nc2n1 | 18.2 | 393 | 257 | > 30000 | 7150 | 0.65 | –
15 | c1ccc(CNc2nc(NC3CCCCC3)n3nc(-c4ccco4)nc3n2)cc1 | 4.2 | 15.2 | 455 | > 30000 | 63.9 | 29.9 | –
16 | c1ccc(Oc2nc(NC3CCCCC3)n3nc(-c4ccco4)nc3n2)cc1 | 6.7 | 113 | 294 | > 30000 | 757 | 2.6 | –
17 | CNc1nc(NCc2ccc(F)cc2)n2nc(-c3ccco3)nc2n1 | 13.1 | 235 | 557 | > 30000 | 3080 | 2.37 | –
18 | CC(C)Nc1nc(NC2CCCCC2)n2nc(-c3ccco3)nc2n1 | 2.02 | 397 | 105 | > 30000 | 801 | 0.26 | –
19 | O=C(Nc1ccccc1)Nc1nc(NC2CCCCC2)nc2nc(-c3ccco3)nn12 | 120 | 7.87 | 349 | > 30000 | 946 | 44.3 | –
20 | CNc1nc(NC(=O)Cc2ccccc2)n2nc(-c3ccco3)nc2n1 | 29.9 | 300 | 1670 | > 30000 | 8960 | 5.57 | –
21 | CNc1nc(N)n2nc(-c3ccco3)nc2n1 | 52.1 | 49.3 | 1560 | > 30000 | 2570 | 31.6 | –

Next, values leading:

Row | Ratio Ki [1] | Ki [2] [nM] | Ki [3] [nM] | IC50 [4] [nM] | Ki ([5]; read-out: Ki) [nM] | Ratio Ki [6] | Ki ([5]; cho) | Structure (SMILES)
22 | 15.2 | 95.2 | 250 | > 30000 | 1450 | 2.63 | – | O=C(Nc1nc(NCc2ccccc2)nc2nc(-c3ccco3)nn12)c1ccccc1
23 | 16 | 173 | 275 | > 30000 | 2770 | 1.59 | – | CNc1nc(NCc2ccccc2)n2nc(-c3ccco3)nc2n1
24 | > 253 | 394 | 114 | > 30000 | > 100000 | 0.29 | – | CC(C)Nc1nc(NCc2ccccc2)n2nc(-c3ccco3)nc2n1
25 | 68.3 | 21.8 | 75.3 | > 30000 | 1490 | 3.45 | – | Fc1ccc(CNc2nc(NCc3ccccc3)nc3nc(-c4ccco4)nn23)cc1
26 | > 110 | 905 | > 100000 | > 30000 | > 100000 | > 110 | – | Fc1ccc(CNc2nc(Oc3ccccc3)nc3nc(-c4ccco4)nn23)cc1
27 | 216 | 1.44 | 29.7 | 4360 | 311 | 20.6 | – | O=C(Nc1ccccc1)Nc1nc(NCc2ccccc2)nc2nc(-c3ccco3)nn12
28 | 38.4 | 20.4 | 37 | 11800 | 784 | 1.81 | – | c1ccc(CNc2nc(NCc3ccccc3)n3nc(-c4ccco4)nc3n2)cc1
29 | 125 | 5.39 | 45.5 | 7620 | 676 | 8.44 | – | O=C(Cc1ccccc1)Nc1nc(NCc2ccccc2)nc2nc(-c3ccco3)nn12
30 | 85.2 | 1.11 | 30.8 | 2210 | 94.6 | 27.7 | – | Nc1nc(NCc2ccccc2)nc2nc(-c3ccco3)nn12
31 | > 178 | 560 | 375 | > 30000 | > 100000 | 0.67 | – | c1ccc(CNc2nc(Oc3ccccc3)nc3nc(-c4ccco4)nn23)cc1
